For series [1], the target named is T1, E. coli GroEL/ES (Escherichia coli, UniProt P0A6F5). Briefly: Inhibition of Escherichia coli GroEL expressed in Escherichia coli DH5alpha/Escherichia coli GroES expressed in Escherichia coli BL21 (DE3) assessed as reduction in GroEL/GroES-mediated denatured MDH refolding after 20 to 40 mins by spectrometric analysis. The method in brief:
(§1)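 Uses E. coli GroEL/ES with a denatured MDH or rhodanese reporter. GroEL first forms a binary complex with the denatured reporter. Refolding is started by adding ATP and GroES, then reporter enzyme activity is read. DMSO is the negative control. IC50 values from replicate curves are log-averaged after ROUT outlier screening.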

For series [2], the target named is T1, E. coli GroEL/ES. In words: Inhibition of Escherichia coli GroEL expressed in Escherichia coli DH5alpha/Escherichia coli GroES expressed in Escherichia coli BL21 (DE3) assessed as reduction in GroEL/GroES-mediated denatured rhodanese refolding after 45 mins by spectrometric analysis. The method in brief: as §1
Series [3] deals with Staphylococcus aureus. Briefly: Antibacterial activity against Staphylococcus aureus ATCC 25923 after 6 to 8 hrs by bacterial proliferation assay. It is filed as functional, organism-based.
In series [4] the target is T2, Thiosulfate sulfurtransferase (Homo sapiens, UniProt Q16762).
T2 sequence (Q16762 whole entry): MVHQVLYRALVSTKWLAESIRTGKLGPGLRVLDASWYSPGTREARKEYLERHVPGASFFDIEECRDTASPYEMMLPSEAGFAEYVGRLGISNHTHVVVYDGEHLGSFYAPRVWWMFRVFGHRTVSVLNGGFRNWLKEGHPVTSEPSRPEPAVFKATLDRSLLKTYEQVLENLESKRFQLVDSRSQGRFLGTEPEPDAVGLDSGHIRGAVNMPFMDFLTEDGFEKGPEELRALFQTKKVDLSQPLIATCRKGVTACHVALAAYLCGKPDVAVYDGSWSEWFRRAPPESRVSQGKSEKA
Briefly: Inhibition of refolded rhodanese (unknown origin) preincubated with Escherichia coli GroEL/GroES for 60 mins in absence of compound followed by compound addition by spectrometric analysis.

Series [5] is described as follows: Inhibition of refolded MDH (unknown origin) preincubated with Escherichia coli GroEL/GroES for 45 mins in absence of compound followed by compound addition and measured for 20 to 35 mins by spectrometric analysis.
Series [6] deals with Enterococcus faecium. Briefly: Antibacterial activity against Enterococcus faecium ATCC 19434 after 24 hrs by bacterial proliferation assay. The format is functional, organism-based. Conditions: ATCC 19434, 24 h.
The test system of series [7] is Staphylococcus aureus. Briefly: Antibacterial activity against methicillin-resistant Staphylococcus aureus ATCC BAA-44 after 6 to 8 hrs by bacterial proliferation assay. The format is functional, organism-based. Conditions: Staphylococcus aureus, ATCC BAA-44.
Series [8] relates to Klebsiella pneumoniae. In words: Antibacterial activity against Klebsiella pneumoniae ATCC 13883 after 6 to 8 hrs by bacterial proliferation assay. The format is functional, organism-based. The method in brief: (§2)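 Bacterial growth inhibition in liquid culture. The highest concentration tested was 100 µM. The mean was back-calculated from the average log value. Values above the top concentration were set 0.1 log unit higher.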

Series [9] has as its system Acinetobacter baumannii. Briefly: Antibacterial activity against Acinetobacter baumannii ATCC 19606 after 24 hrs by bacterial proliferation assay. The format is functional, organism-based. Conditions: ATCC 19606 = CIP 70.34 = JCM 6841, 24 h. The method in brief:
as §2

Series [10] concerns Pseudomonas aeruginosa. In words: Antibacterial activity against Pseudomonas aeruginosa ATCC 10145 after 24 hrs by bacterial proliferation assay. The format is functional, organism-based. Conditions: ATCC 10145, 24 h. The procedure, abridged: as §2
Series [11] concerns Enterobacter cloacae. In words: Antibacterial activity against Enterobacter cloacae subsp. cloacae ATCC 13047 after 24 hrs by bacterial proliferation assay. It is filed as functional, organism-based. The following applies: subsp. cloacae ATCC 13047, 24 h. The method in brief:
as §2

The target of series [12] is HSP60/HSP10 (Homo sapiens, UniProt P10809). In words: Inhibition of human N-terminal octa-His-tagged HSP60 expressed in Escherichia coli Rosetta(DE3) pLysS/human HSP10 expressed in Escherichia coli Rosetta(DE3) assessed as reduction in HSP60/HSP10-mediated denatured MDH refolding after 40 to 60 mins by spectrometric analysis. The procedure, abridged:
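Human HSP60/10 refolding of denatured MDH, run the same way as the GroEL/ES-dMDH assay. A binary complex of chaperonin and denatured MDH is formed, and refolding is started with ATP and HSP10. MDH activity is the read-out. DMSO is the negative control. IC50 values from replicate curves are log-averaged after ROUT outlier screening.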

Series [13] is described as follows: Cytotoxicity against human THLE3 cells assessed as reduction in cell viability after 48 hrs by Alamar Blue reporter assay. Conditions: 48 h.
The subject of series [14] is HEK293. Briefly: Cytotoxicity against HEK293 cells assessed as reduction in cell viability after 48 hrs by Alamar Blue reporter assay. The following applies: human, hek293, 48 h. Background: Alamar Blue is a resazurin reagent that responds to reducing activity.

Some results are limits rather than exact numbers.

T1 sequence (P0A6F5 whole entry, looked up): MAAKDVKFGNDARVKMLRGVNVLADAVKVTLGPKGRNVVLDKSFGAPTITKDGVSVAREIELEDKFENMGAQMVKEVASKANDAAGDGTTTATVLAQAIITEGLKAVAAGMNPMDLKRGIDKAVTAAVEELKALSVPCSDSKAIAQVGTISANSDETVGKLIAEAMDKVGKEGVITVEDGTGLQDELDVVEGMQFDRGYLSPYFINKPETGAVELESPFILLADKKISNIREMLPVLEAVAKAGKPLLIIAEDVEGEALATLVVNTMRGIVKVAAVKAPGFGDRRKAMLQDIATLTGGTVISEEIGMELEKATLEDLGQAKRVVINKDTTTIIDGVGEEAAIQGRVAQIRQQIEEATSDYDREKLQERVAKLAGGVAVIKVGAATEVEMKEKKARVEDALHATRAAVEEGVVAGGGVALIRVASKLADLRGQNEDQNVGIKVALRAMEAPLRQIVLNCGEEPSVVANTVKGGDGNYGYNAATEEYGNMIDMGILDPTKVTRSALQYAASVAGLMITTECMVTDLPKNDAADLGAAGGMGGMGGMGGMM
Sequence of HSP60/HSP10 (P10809 whole entry): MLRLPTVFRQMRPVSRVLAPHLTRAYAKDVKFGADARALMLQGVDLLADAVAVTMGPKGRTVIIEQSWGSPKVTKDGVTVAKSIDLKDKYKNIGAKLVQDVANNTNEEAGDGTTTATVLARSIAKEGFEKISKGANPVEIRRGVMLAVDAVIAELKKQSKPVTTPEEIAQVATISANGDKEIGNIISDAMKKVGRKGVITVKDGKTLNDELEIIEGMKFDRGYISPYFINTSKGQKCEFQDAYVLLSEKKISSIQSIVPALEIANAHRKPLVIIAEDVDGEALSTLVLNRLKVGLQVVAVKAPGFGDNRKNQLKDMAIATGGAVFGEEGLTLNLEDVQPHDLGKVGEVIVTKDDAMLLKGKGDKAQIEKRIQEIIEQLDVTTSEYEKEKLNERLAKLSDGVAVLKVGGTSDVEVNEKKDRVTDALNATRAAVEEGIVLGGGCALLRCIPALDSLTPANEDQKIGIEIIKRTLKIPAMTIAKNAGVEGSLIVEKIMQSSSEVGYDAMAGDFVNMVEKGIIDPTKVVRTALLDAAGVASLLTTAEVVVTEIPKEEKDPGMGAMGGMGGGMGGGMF
Sequence of HSP60/HSP10 (P61604 whole entry, further chain): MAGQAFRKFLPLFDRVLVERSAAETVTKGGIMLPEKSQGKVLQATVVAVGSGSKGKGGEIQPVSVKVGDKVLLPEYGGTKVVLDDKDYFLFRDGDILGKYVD

As usually defined, the IC50 is the concentration needed to halve the response being measured. A word on the EC50: it is the concentration needed to bring the measured effect to its halfway point. Low readings indicate a more potent agent, high ones a less potent agent. What is called CC50 is the concentration giving 50% cytotoxicity. As for `O=C(Nc1ccc(Sc2nc3ccccc3s2)cc1)c1cccc(Br)c1`, the IC50 in series [1] is above 100 µM; in series [2] it was above 100 µM; in [4], above 100 µM; in [5] it was above 63 µM; in [12] it was above 100 µM. For the same compound, the EC50 in series [3], in [6], in [7], in [8], in series [9] and in [10] was above 100 µM each time. Moreover, in series [11], the EC50 was above 100 µM. Moreover, the CC50 in series [13] turned out to be 82 µM; in series [14] it was 74 µM.

For the compound `O=C(Nc1cccc(Cl)c1)c1cccc(Br)c1`, the IC50 in series [1] was above 100 µM; in [2], above 100 µM; in series [4], above 100 µM; in series [5] it was above 63 µM; in series [12] it was above 100 µM. For the same compound, the EC50 in series [3] was 47 µM; in series [6], above 100 µM; in series [7], 68 µM; in series [8], above 100 µM; in [9] it was above 100 µM; in series [10] it was above 100 µM. In series [11], the EC50 is above 100 µM. In addition, the CC50 amounted to 50 µM in series [13] and 51 µM in series [14].

For `O=C(Nc1cccc(Cl)c1)c1cc(Br)cc(Br)c1`, the IC50 was above 100 µM in series [1]; above 100 µM in [2]; above 100 µM in [4]; above 63 µM in series [5]; above 100 µM in series [12]. Besides, the EC50 is 14 µM in series [3]; above 100 µM in [6]; 12 µM in [7]; above 100 µM in [8]; above 100 µM in series [9]; above 100 µM in series [10]. This compound also showed an EC50 in series [11] above 100 µM. Moreover, the CC50 was found to be 45 µM in [13] and 53 µM in series [14].

For `CO[C@H]1/C=C/O[C@@]2(C)Oc3c(C)c(O)c4c(O)c(c(/C=N/N5CCN(C)CC5)c(O)c4c3C2=O)NC(=O)/C(C)=C\C=C\[C@H](C)[C@H](O)[C@@H](C)[C@@H](O)[C@@H](C)[C@H](OC(C)=O)[C@@H]1C` [RIFAMPIN], the IC50 is above 100 µM in [1]; above 100 µM in series [2]; above 100 µM in series [4]; above 63 µM in series [5]; above 100 µM in [12]. Also, the EC50 in [3] is below 0.05 µM; in series [6] it was 0.13 µM; in series [7] it was 0.23 µM; in series [8], 11 µM; in series [9], 1.3 µM; in [10], 7.8 µM. Further, in series [11], the EC50 came out at 8.8 µM.

Take `O=C(Nc1ccc(Sc2nc3ccccc3s2)cc1)c1cc(Br)cc(Br)c1`: the IC50 in series [1] is above 100 µM; in series [2], above 100 µM; in [4], above 100 µM; in [5], above 63 µM; in series [12], above 100 µM. For the same compound, the EC50 in series [3], in series [6], in [7], in series [8], in series [9] and in series [10] was above 100 µM throughout. The compound also displayed an EC50 in series [11] above 100 µM. Further, the CC50 in series [13] and in series [14] was above 100 µM throughout.

Take `COc1c(Br)cc(Br)cc1C(=O)Nc1ccc(Sc2nc3ccccc3s2)c(Cl)c1`: the IC50 was above 100 µM in [1]; above 100 µM in series [2]; above 100 µM in [4]; above 63 µM in series [5]; above 100 µM in series [12]. The EC50 in series [3], in series [6], in series [7], in [8], in series [9] and in [10] was above 100 µM each time. In series [11], the EC50 was above 100 µM. Besides, the CC50 in series [13] and in series [14] was above 100 µM in each case.

For the compound `COc1c(Br)cccc1C(=O)Nc1ccccc1`, the IC50 is above 100 µM in [1]; above 100 µM in series [2]; above 100 µM in series [4]; above 63 µM in [5]; above 100 µM in [12]. For the same compound, the EC50 in [3], in series [6], in [7], in series [8], in series [9] and in series [10] was above 100 µM each time. In [11], this compound showed an EC50 above 100 µM. In addition, the CC50 in series [13] and in series [14] was above 100 µM in each case.

Turning to `O=C(Nc1ccc(Sc2nc3ccccc3s2)c(Cl)c1)c1cc(Br)ccc1O`, the IC50 in series [1] was 37 µM; in [2], 11 µM; in series [4], above 100 µM; in [5], above 63 µM; in series [12], above 100 µM. Moreover, the EC50 is 0.12 µM in [3]; 15 µM in [6]; 0.17 µM in series [7]; above 100 µM in [8]; above 100 µM in series [9]; above 100 µM in [10]. In addition, in [11], the EC50 is above 100 µM. In addition, the CC50 came to 14 µM in series [13] and 45 µM in [14].

In the case of `O=C(Nc1ccc(Sc2nc3ccccc3s2)cc1)c1cc(Br)ccc1O`, the IC50 was 38 µM in [1]; 30 µM in series [2]; above 100 µM in [4]; above 63 µM in [5]; above 100 µM in series [12]. The EC50 in [3] is 0.12 µM; in [6], 19 µM; in [7] it was 0.14 µM; in series [8], above 100 µM; in series [9], above 100 µM; in series [10] it was above 100 µM. In series [11], the EC50 was above 100 µM. Besides, the CC50 in series [13] was determined as 12 µM; in [14] it was 42 µM.

For `COc1c(Br)cccc1C(=O)Nc1ccc(Sc2nc3ccccc3s2)c(Cl)c1`, the IC50 in [1] was above 100 µM; in [2] it was above 100 µM; in series [4], above 100 µM; in series [5] it was above 63 µM; in series [12], above 100 µM. The EC50 in [3], in series [6], in [7], in [8], in series [9] and in series [10] was above 100 µM in each case. In addition, the EC50 in [11] was above 100 µM. In addition, the CC50 in [13] and in series [14] was above 100 µM each time.

For the compound `O=C(Nc1ccc(Sc2nc3ccccc3s2)cc1)c1cccc(Br)c1O`, the IC50 is 33 µM in [1], 14 µM in [2], above 100 µM in [4] and above 63 µM in series [5]. The EC50 is 0.76 µM in [3]; 11 µM in series [6]; 1.1 µM in series [7]; above 100 µM in [8]; 12 µM in series [9]; above 100 µM in [10]. The EC50 in series [11] is above 100 µM. For the same compound, the CC50 is 36 µM in series [13] and 71 µM in series [14].

Turning to `O=C(Nc1ccc(Sc2nc3ccccc3s2)c(Cl)c1)c1ccccc1O`, the IC50 is 42 µM in series [1]; 63 µM in series [2]; above 100 µM in [4]; above 63 µM in series [5]; above 100 µM in series [12]. Moreover, the EC50 in series [3] is 0.31 µM; in series [6], 64 µM; in series [7], 0.45 µM; in [8], above 100 µM; in series [9] it was above 100 µM; in series [10], above 100 µM. In [11], this compound returned an EC50 above 100 µM. In addition, the CC50 in [13] is 34 µM.

Values taken from ChEMBL document CHEMBL4266041, “Hydroxybiphenylamide GroEL/ES Inhibitors Are Potent Antibacterials against Planktonic and Biofilm Forms of Staphylococcus aureus” (J Med Chem, 2018).
